Compound activity (PubChem BioAssay)
HUVEC inhibit = blocks proliferation of human endothelial cells. HUVEC proliferation, CellTiter-Glo luminescence, 72 h; stronger effect = lower value. viability, % at 10 µM (by protocol). 86,000 compounds, 1.1% hits;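 active means viability at or below 30%; inactive means viability above 30%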
PTEN del growth = PTEN-deleted cell growth suppression. HCT116 PTEN-null viability, CellTiter-Glo, 60 h; stronger effect = lower value. viability, % at 10 µM. 140,000 compounds, 1.2% hits;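 active means viability at or below a set limit, 4 SD under the median of all tested compounds, cut at about 3.7% in these data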;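 further: PTEN knockout HCT116 line with beta catenin targeted HCT116 as companion control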
HCT116 bCat-KO = beta-catenin-lacking colon tumor cell growth suppression; HCT116 beta-catenin knockout viability, CellTiter-Glo, 60 h; stronger effect = lower value; viability, % at 10 µM; 140,000 compounds, 1.5% hits;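 active means viability at or under a set limit, the compound median less 4 SD, cut at about 6% in these data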
H69AR inhibit = blocks growth of human H69AR lung tumor cells; H69AR lung tumor viability, ATP luminescence, 72 h; stronger effect = lower value; viability, % at 10 µM; 85,000 compounds, 6% hits; AID 598;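 active means viability at or below 40%; inactive means viability above 40%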;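 further: multidrug resistant small cell line overexpressing MRP-1 efflux transporter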
Cav3 T inh = inhibitors of human Cav3.2 T-type calcium channel; Cav3.2-expressing cells, Fluo-4 calcium fluorescence FDSS; stronger effect = lower value; B-score at 10 µM; 100,000 compounds, 4% hits; AID 449739;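 active means single-dose well whose peak fluorescence ratio is a statistical outlier from its plate by either plate-standardised score or position-corrected B-score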
Target sequence (O95180 whole entry, looked up): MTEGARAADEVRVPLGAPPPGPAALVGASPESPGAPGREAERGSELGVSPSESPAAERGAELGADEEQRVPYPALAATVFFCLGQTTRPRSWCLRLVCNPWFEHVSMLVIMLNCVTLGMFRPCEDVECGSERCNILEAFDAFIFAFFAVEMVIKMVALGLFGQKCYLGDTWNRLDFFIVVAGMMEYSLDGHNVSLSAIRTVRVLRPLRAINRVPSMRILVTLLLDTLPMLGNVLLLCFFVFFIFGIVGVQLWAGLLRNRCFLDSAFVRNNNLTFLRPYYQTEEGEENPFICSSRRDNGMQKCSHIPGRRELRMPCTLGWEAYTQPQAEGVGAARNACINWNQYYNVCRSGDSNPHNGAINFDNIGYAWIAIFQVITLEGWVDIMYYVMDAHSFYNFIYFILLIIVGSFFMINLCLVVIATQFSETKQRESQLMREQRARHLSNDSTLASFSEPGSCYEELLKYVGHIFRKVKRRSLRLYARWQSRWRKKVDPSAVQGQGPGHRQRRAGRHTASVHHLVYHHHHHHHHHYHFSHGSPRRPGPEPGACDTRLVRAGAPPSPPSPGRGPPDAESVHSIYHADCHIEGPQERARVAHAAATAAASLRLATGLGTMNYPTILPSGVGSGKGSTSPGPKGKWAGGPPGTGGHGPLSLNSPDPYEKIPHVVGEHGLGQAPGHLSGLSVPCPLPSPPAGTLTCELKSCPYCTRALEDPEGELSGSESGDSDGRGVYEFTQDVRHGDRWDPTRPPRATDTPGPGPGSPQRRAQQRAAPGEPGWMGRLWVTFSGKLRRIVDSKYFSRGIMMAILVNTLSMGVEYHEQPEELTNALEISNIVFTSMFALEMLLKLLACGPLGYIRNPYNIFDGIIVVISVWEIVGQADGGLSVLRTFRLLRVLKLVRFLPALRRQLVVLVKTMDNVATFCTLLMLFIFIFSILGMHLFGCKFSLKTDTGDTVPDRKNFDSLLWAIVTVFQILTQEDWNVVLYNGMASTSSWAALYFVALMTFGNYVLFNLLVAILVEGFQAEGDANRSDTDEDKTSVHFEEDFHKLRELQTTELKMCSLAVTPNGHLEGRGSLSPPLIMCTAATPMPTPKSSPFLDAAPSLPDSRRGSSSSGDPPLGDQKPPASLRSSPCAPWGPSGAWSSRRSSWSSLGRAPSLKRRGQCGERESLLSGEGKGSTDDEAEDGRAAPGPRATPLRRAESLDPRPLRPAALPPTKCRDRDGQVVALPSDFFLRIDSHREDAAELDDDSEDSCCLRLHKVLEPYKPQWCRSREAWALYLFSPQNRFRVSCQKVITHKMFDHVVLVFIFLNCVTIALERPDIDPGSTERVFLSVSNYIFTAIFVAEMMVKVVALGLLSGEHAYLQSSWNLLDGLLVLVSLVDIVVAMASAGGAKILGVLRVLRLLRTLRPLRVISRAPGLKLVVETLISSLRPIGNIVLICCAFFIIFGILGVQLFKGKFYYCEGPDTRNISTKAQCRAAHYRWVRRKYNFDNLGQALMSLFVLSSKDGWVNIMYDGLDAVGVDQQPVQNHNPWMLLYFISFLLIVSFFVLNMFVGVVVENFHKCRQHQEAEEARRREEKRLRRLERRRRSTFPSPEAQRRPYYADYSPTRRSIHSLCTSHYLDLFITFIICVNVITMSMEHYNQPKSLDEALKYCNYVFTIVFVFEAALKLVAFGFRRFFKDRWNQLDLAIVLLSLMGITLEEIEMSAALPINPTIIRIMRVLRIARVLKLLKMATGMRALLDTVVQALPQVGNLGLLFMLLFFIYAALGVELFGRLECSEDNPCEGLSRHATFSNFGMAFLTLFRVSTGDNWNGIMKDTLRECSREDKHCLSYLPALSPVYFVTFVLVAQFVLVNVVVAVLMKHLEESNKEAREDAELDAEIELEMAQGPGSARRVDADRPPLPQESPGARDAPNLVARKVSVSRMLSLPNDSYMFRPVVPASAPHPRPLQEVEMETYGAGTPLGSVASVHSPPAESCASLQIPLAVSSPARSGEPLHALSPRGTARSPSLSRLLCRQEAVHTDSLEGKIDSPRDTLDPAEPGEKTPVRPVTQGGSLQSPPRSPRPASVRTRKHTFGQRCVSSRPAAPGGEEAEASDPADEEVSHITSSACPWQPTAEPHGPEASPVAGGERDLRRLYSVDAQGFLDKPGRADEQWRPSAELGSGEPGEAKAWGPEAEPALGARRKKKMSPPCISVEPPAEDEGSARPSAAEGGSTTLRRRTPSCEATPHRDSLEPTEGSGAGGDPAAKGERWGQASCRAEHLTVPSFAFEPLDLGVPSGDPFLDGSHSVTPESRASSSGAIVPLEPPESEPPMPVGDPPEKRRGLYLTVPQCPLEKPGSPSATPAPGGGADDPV
Fibroblast inh = blocks proliferation of human lung fibroblasts | 85,000 compounds, 1.1% hits | LL 47 human lung fibroblast viability, ATP luminescence; stronger effect = lower value | viability, % at 10 µM;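 active means viability at or below 50% in the single dose screen; inactive means viability above 50%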;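 further: compound exposure lasted 72 h before the ATP readout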
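Benchmarks: Cell-only wells, no compound | Test system: LL 47 human lung fibroblasts, passage 12 or lower | Input: 1,150 cells/well | Measured by: CellTiter-Glo luminescence measuring cellular ATP | Medium: IMEM, 15% FBS supplement | Schedule: Overnight attachment after seeding, then 72 h compound exposure at 37 °C | Doses: Compound addition at 0.1% DMSO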
Hits are given with their value; – = inactive; · = not tested or not shown. Most compounds without a hit are left out; they make up all but 7.1% or so of the library.

SMILES	HUVEC inhibit	PTEN del growth	HCT116 bCat-KO	H69AR inhibit	Cav3 T inh	Fibroblast inh
CN(C)S(=O)(=O)c1cccc(NC(=O)COC(=O)c2cccc(S(=O)(=O)N3CCc4ccccc4C3)c2)c1	·	0.2	0.7	·	·	·
O=C(c1cc2ccccc2oc1=O)N(Cc1ccco1)CC1CCCO1 (centres undefined)	–	–	–	–	–	–
O=C(CSc1nc(-c2ccco2)cc(C(F)(F)F)n1)N1CCN(c2cccc(Cl)c2)CC1	–	–	–	–	–	–
O=c1[nH]c(=O)n(Cc2ccccc2)c2nc(-c3ccco3)cc(C(F)(F)F)c12	–	–	–	31	–	–
COc1ccc2cc(CN(CC3COCCO3)S(=O)(=O)c3ccc(Cl)cc3)c(=O)[nH]c2c1 (centres undefined)	–	–	–	13	–	–
COc1ccc(N=c2oc3c(OC)cccc3cc2C(=O)NCc2ccco2)c(OC)c1	–	–	1.8	–	–	–
CC(C)Cn1c(=O)c2c(nc3n2CCCN3CCc2ccccc2)n(C)c1=O	–	–	–	34	–	–
O=S(=O)(NCc1csc(-c2ccccc2)n1)c1ccc(Cl)s1	–	–	–	–	·	–
CCc1cccc(CC)c1NC(=O)NC1CCCCC1	·	–	–	·	·	·
CCCn1c(N2CCN(CC(=O)Nc3ccc4c(c3)OCCO4)CC2)nc2ccccc21	–	–	–	–	-4.54	–
O=C(NCc1ccccc1)N1CCN(c2ccc(Cl)c(Cl)c2)CC1	–	–	–	–	-5.2	·
c1ccc2c(c1)C(=Nn1cnnc1)c1ccccc1-2	–	–	–	–	–	–
COc1ccc(C(=O)CN2C(=O)c3ccccc3C2=O)c(OC)c1C	–	–	–	–	-5.23	–
O=C(CN1C(=O)c2ccccc2S1(=O)=O)c1ccccc1	–	–	–	–	–	–
CCN(CC)S(=O)(=O)c1cccc(-c2nnc(SCCOc3ccccc3)o2)c1	–	–	–	–	-4.2	–
COc1ccc(-c2cc(-c3ccccc3)c(C#N)c(S(C)=O)n2)cc1 (centres undefined)	6.8	1.3	1.1	2.3	–	2.7
CC(=O)Nc1ccccc1N(C)S(=O)(=O)c1ccc(C)cc1	–	–	–	36.5	–	–
COc1ccc(CCNC(=O)CC2SC(=NCCc3ccccc3)NC2=O)cc1 (centres undefined)	·	–	–	·	·	·
CCOc1ccc(C(=O)/C=C/c2cn(CN3CCN(C)CC3)c3ccccc23)cc1	–	–	–	–	–	–
Oc1c(C(c2cccs2)N2CCN(c3ccccc3)CC2)ccc2cccnc12 (centres undefined)	·	–	3.0	·	·	·
Nc1c(C(=O)NCc2ccccc2)c2nc3ccccc3nc2n1CCCN1CCOCC1	·	–	–	·	·	·
CC(C)(Oc1ccc(Cl)cc1)C(=O)N(Cc1ccccc1)c1ccccn1	·	–	–	·	·	·
CCCCN=C1NN=C(c2cc3ccccc3o2)CS1	·	–	–	·	·	·
Clc1ccc(-c2nc3cnccn3c2NC2CCCC2)cc1	·	–	–	·	-5	·
Cc1cc(/C=N/NC(N)=S)c(C)n1-c1ccc(Cl)cc1	·	–	–	·	·	·
SMILES	HUVEC inhibit	PTEN del growth	HCT116 bCat-KO	H69AR inhibit	Cav3 T inh	Fibroblast inh
O=S(=O)(Nc1ccc2c(c1)OCCO2)c1ccc2oc3ccccc3c2c1	–	–	–	–	-5.9	–
CC(=O)c1sc(NC(=O)C2(F)C(F)(F)C(F)(F)C(F)(F)C(F)(F)C2(F)F)nc1C	–	–	–	12.5	-4.01	–
COc1ccc([N+](=O)[O-])cc1COc1cc(C)cc2oc(=O)cc(-c3ccccc3)c12	·	–	–	·	-8.7	·
CCOC(=O)c1ccc(NC(=O)c2c(C)[nH]c(C(=O)OCC)c2C)cc1	–	–	–	–	–	49
COC(=O)c1[nH]c2ccc(Br)cc2c1NC(=O)C(C)N1CCN(C2CCCCC2)CC1 (centres undefined)	29	3.2	–	15	–	25
Cc1ccc(OCC(=O)Nc2cc(S(=O)(=O)N3CCCCC3)ccc2C)c([N+](=O)[O-])n1	·	–	–	·	·	·
O=C(Nc1ccc(Cl)c(C(F)(F)F)c1)NC1CC2CCCC(C1)N2C1CC1 (centres undefined)	12.1	·	·	34.1	–	–
Cc1ccc2c(CN3CCN(Cc4ccc5c(c4)OCO5)CC3)cc(=O)oc2c1C	–	–	–	–	–	–
COc1cc(C2C(N3C(=O)c4ccccc4C3=O)C(=O)N2c2cccc(C)c2)cc(OC)c1OC (centres undefined)	·	–	–	·	·	·
O=C1C(Nc2ccccc2)=C/C(=N/S(=O)(=O)c2cccs2)c2ccccc21	·	1.7	2.0	·	·	·
CCCC(=O)Nc1sc(C)c(C)c1C(=O)Nc1cccc(C)c1	·	–	–	·	–	·
COC(=O)c1ccccc1NC1=C/C(=N\S(=O)(=O)c2cccs2)c2ccccc2C1=O	4.0	1.7	1.8	23	–	5.7
O=C1c2[nH]nc(-c3ccccc3O)c2C(c2cccc(Cl)c2)N1Cc1ccco1 (centres undefined)	4.9	–	–	0.8	-4.3	–
Cc1n[nH]c(C)c1Sc1ccccc1N=Cc1cc(Cl)cc([N+](=O)[O-])c1O	–	–	–	–	-6.9	–
O=C(/C=C/c1cccc([N+](=O)[O-])c1)NCC1CCCO1 (centres undefined)	·	–	–	·	–	·
COc1cc(OC)c(S(=O)(=O)Nc2ccc(C)cn2)cc1NC(C)=O	·	–	–	·	·	·
CCCCCC(=O)Nc1nc2ccccc2[nH]1	–	–	–	30.5	–	–
CCOc1ccc(NC(=O)CSc2nnc(Cc3cccn3C)n2-c2ccc(F)cc2)cc1	–	–	–	–	-7.4	–
CCC1(C)NC(=O)N(CC(=O)N2N=C(c3ccccc3)CC2c2ccc(OC)cc2)C1=O (centres undefined)	·	–	–	·	·	·
Cc1c(Cl)cccc1NC(=O)C1NC(=O)CC1c1ccccc1 (centres undefined)	–	–	–	–	·	–
O=C(/C=C/c1ccc(F)cc1)c1ccccc1Br	·	2.2	2.6	·	·	·
CCOc1ccc(NCc2nnc(SCc3ccccc3Cl)n2-c2ccccc2)cc1	·	–	–	·	-4.22	·
N#CC(C#N)=C1C=CC=CN1/C(=C\c1ccco1)C(=O)c1ccc(-c2ccccc2)cc1	·	1.5	1.7	·	·	·
O=C(Nc1nc2ccc(S(=O)(=O)N3CCCCC3)cc2s1)C1CCCO1 (centres undefined)	–	–	–	–	–	–
CC(C)(C)C(=O)NC(NC(=O)C(C)(C)C)c1ccc([N+](=O)[O-])cc1	·	–	–	·	·	·
SMILES	HUVEC inhibit	PTEN del growth	HCT116 bCat-KO	H69AR inhibit	Cav3 T inh	Fibroblast inh
COc1ccc(S(=O)(=O)Cc2ccc(C(=O)N3CCN(c4cccc(C)c4C)CC3)o2)cc1	–	–	–	23	–	–
CCc1nnc(NC(=O)CSc2nnc(-c3ccc(NS(=O)(=O)c4ccccc4)cc3)o2)s1	·	–	–	·	·	·
COc1cc(/C=N/Nc2ncnc3sc4c(c23)CCC4)ccc1O	·	–	–	·	·	·
CC(C)(C)C(=O)Nc1ccccc1C(=O)Nc1ccncc1	–	–	–	–	–	–
CCOC(=O)CSc1nc2ccsc2c(=O)n1C1CCN(C(=O)OCC)CC1	–	–	–	–	–	–
CCOc1ccc2[nH]c(=O)c(CN(Cc3ccco3)Cc3nnnn3Cc3ccccc3)cc2c1	–	–	–	38	–	–
